In ChEMBL document CHEMBL4706526, “The HIV-1 maturation inhibitor, EP39, interferes with the dynamic helix-coil equilibrium of the CA-SP1 junction of Gag” (Eur J Med Chem, 2020):
Calls of active or inactive are those of the source. The calls are words filed in the database; no cut-off is given here.

Key:
[1] = Binding affinity to HIV-1NL4-3 15N-labeled C-terminal domain CA-SP1-NC at S236 residue cleavage site of Gag-Pol protein harboring W184A/M185A mutant expressed in Escherichia coli by 1H-15N SOFAST-HMQC spectroscopic analysis; set-up: species or system Human immunodeficiency virus 1
Method in brief: (§1)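 300 μM 15N-labelled CA-CTD(W184A/M185A)-SP1-NC in acetate buffer (25 mM Na acetate pH 6.5, 25 mM NaCl, 0.1 mM ZnCl2, 0.1 mM 2-mercaptoethanol, 10% D2O), 303 K, 600 MHz with cryoprobe. Ligand added from ~60 mM DMSO-d6 stock; reference 1H-15N SOFAST-HMQC recorded first. Per-residue Kd from non-linear fit of chemical shift perturbation vs ligand concentration, one-site model plus linear non-specific term.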

[2] = Binding affinity to HIV-1NL4-3 15N-labeled C-terminal domain CA-SP1-NC at L231 residue cleavage site of Gag-Pol protein harboring W184A/M185A mutant expressed in Escherichia coli by 1H-15N SOFAST-HMQC spectroscopic analysis; set-up: species or system Human immunodeficiency virus 1; method in brief: as §1
[3] = test system: Human immunodeficiency virus 1; experiment: Binding affinity to HIV-1NL4-3 15N-labeled C-terminal domain CA-SP1-NC cleavage site of Gag-Pol protein harboring W184A/M185A mutant expressed in Escherichia coli assessed as formation of QVT motif at SP1 232 to 239 residues by NMR analysis
[4] = test system: Human immunodeficiency virus 1; experiment: Binding affinity to HIV-1NL4-3 15N-labeled C-terminal domain CA-SP1-NC cleavage site of Gag-Pol protein harboring W184A/M185A mutant expressed in Escherichia coli assessed as change in peak intensity at CA 218 to NC 257 residues by 1H-15N SOFAST-HMQC spectroscopic analysis
Method in brief: (§2)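 1H-15N SOFAST-HMQC of 300 μM 15N-labelled CA-CTD(W184A/M185A)-SP1-NC, without and with ligand. Buffer: 25 mM Na acetate pH 6.5, 25 mM NaCl, 0.1 mM ZnCl2, 0.1 mM 2-mercaptoethanol, 10% D2O. Recorded at 303 K, 600 MHz, cryoprobe. Ligand from ~60 mM DMSO-d6 stock. Control sample held protein plus the same DMSO-d6 amount.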

[5] = Binding affinity to HIV-1NL4-3 15N-labeled C-terminal domain CA-SP1-NC at T239 residue cleavage site of Gag-Pol protein harboring W184A/M185A mutant expressed in Escherichia coli by 1H-15N SOFAST-HMQC spectroscopic analysis; set-up: species or system Human immunodeficiency virus 1; method in brief: as §1
[6] = Binding affinity to HIV-1NL4-3 15N-labeled C-terminal domain CA-SP1-NC at E233 residue cleavage site of Gag-Pol protein harboring W184A/M185A mutant expressed in Escherichia coli by 1H-15N SOFAST-HMQC spectroscopic analysis; set-up: species or system Human immunodeficiency virus 1; method in brief: as §1
[7] = Binding affinity to HIV-1NL4-3 15N-labeled C-terminal domain CA-SP1-NC at T257 residue cleavage site of Gag-Pol protein harboring W184A/M185A mutant expressed in Escherichia coli by 1H-15N SOFAST-HMQC spectroscopic analysis; set-up: species or system Human immunodeficiency virus 1; method in brief: as §1
[8] = Binding affinity to HIV-1NL4-3 15N-labeled C-terminal domain CA-SP1-NC at A232 residue cleavage site of Gag-Pol protein harboring W184A/M185A mutant expressed in Escherichia coli by 1H-15N SOFAST-HMQC spectroscopic analysis; set-up: species or system Human immunodeficiency virus 1; method in brief: as §1
[9] = test system: Human immunodeficiency virus 1; experiment: Binding affinity to HIV-1NL4-3 15N-labeled C-terminal domain CA-SP1-NC cleavage site of Gag-Pol protein harboring W184A/M185A mutant expressed in Escherichia coli assessed as HetNOE value at SP1 T239 residues by NMR analysis (reference value: -0.324No_unit)
[10] = Binding affinity to HIV-1NL4-3 15N-labeled C-terminal domain CA-SP1-NC at M235 residue cleavage site of Gag-Pol protein harboring W184A/M185A mutant expressed in Escherichia coli by 1H-15N SOFAST-HMQC spectroscopic analysis; set-up: species or system Human immunodeficiency virus 1; method in brief: as §1
[11] = test system: Human immunodeficiency virus 1; experiment: Binding affinity to HIV-1NL4-3 15N-labeled C-terminal domain CA-SP1-NC cleavage site of Gag-Pol protein harboring W184A/M185A mutant expressed in Escherichia coli assessed as change in resonances at CA 220/225 to 229 and Nc 248 to 253/ 256 residues by 1H-15N SOFAST-HMQC spectroscopic analysis; method in brief: as §2
[12] = Binding affinity to HIV-1NL4-3 15N-labeled C-terminal domain CA-SP1-NC at V238 residue cleavage site of Gag-Pol protein harboring W184A/M185A mutant expressed in Escherichia coli by 1H-15N SOFAST-HMQC spectroscopic analysis; set-up: species or system Human immunodeficiency virus 1; method in brief: as §1
[13] = test system: Human immunodeficiency virus 1; experiment: Binding affinity to HIV-1NL4-3 15N-labeled C-terminal domain CA-SP1-NC cleavage site of Gag-Pol protein harboring W184A/M185A mutant expressed in Escherichia coli assessed as change in chemical shift perturbation at CA 218 to NC 257 residues by 1H-15N SOFAST-HMQC spectroscopic analysis; method in brief: as §2
[14] = Binding affinity to HIV-1NL4-3 15N-labeled C-terminal domain CA-SP1-NC at Q237 residue cleavage site of Gag-Pol protein harboring W184A/M185A mutant expressed in Escherichia coli by 1H-15N SOFAST-HMQC spectroscopic analysis; set-up: species or system Human immunodeficiency virus 1; method in brief: as §1
[15] = test system: Human immunodeficiency virus 1; experiment: Binding affinity to HIV-1NL4-3 15N-labeled C-terminal domain CA-SP1-NC cleavage site of Gag-Pol protein harboring W184A/M185A mutant expressed in Escherichia coli assessed as change in peak intensity at CA 225 to 229/NC 248 to 251 residues by NMR analysis
[16] = Binding affinity to HIV-1NL4-3 15N-labeled C-terminal domain CA-SP1-NC at V221 residue cleavage site of Gag-Pol protein harboring W184A/M185A mutant expressed in Escherichia coli by 1H-15N SOFAST-HMQC spectroscopic analysis; set-up: species or system Human immunodeficiency virus 1; method in brief: as §1

Structure (SMILES): C=C(C)[C@@H]1CC[C@]2(C(=O)NCCN)CC[C@]3(C)[C@@H](CC[C@@H]4[C@@]5(C)CC[C@H](OC(=O)CC(C)(C)C(=O)O)C(C)(C)[C@@H]5CC[C@]43C)[C@@H]12
- Kd [1]: 180 µM
- Kd [2]: 678 µM
- Activity [3]: Active
- Activity [4]: Active
- Kd [5]: 52.5 µM
- Kd [6]: 237 µM
- Kd [7]: 308 µM
- Kd [8]: 692 µM
- Activity [9]: -0.164
- Kd [10]: 235 µM
- Activity [11]: Active
- Kd [12]: 204 µM
- Activity [13]: Active
- Kd [14]: 154 µM
- Activity [15]: Active
- Kd [16]: 670 µM
